Legend:
[1] = tested on: Rattus norvegicus; assay: Retinotoxicity in Wistar albino rat assessed as increase mesopic implicit time at 200 mg/kg, ip administered QD for 45 to 90 days relative to control; format: toxicity, organism-based; design: dose 200 mg/kg, route intraperitoneal; settings: in vivo
[2] = tested on: Rattus norvegicus; assay: Inhibition of cocaine-induced conditioned place preference in rat assessed as time spent in the chamber at 300 mg/kg, ip administered 2.5 hrs prior to cocaine-challenge measured after 12 days for 15 mins (reference value: 7.1 +/- 0.6 mins); format: functional; settings: route intraperitoneal
[3] = tested on: Rattus norvegicus; assay: Retinotoxicity in Wistar albino rat assessed as increase rod implicit time at 200 mg/kg, ip administered QD for 45 to 90 days relative to control; format: toxicity, organism-based; design: dose 200 mg/kg, route intraperitoneal; settings: in vivo
Method in brief: (§1)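 Wistar albino rats, 9 weeks old at the start and of both sexes, received one i.p. injection daily for 45 or 90 days. The dose was in 0.9% saline made fresh weekly, against a saline vehicle group. After a 5–7 day washout and at least 12 h of dark adaptation, pupils were dilated (tropicamide 1%, phenylephrine 10%). ERG was then recorded from both eyes under ketamine/xylazine.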

[4] = tested on: Rattus norvegicus; assay: Retinotoxicity in male Wistar albino rat assessed as reduction in 10 Hz flicker ERG at 200 mg/kg, ip administered QD for 90 days by electroretinogram analysis relative to control; format: toxicity, organism-based; design: dose 200 mg/kg, route intraperitoneal; settings: in vivo, 2160 h
[5] = tested on: Rattus norvegicus; assay: Retinotoxicity in female Wistar albino rat assessed as reduction in 10 Hz flicker ERG at 200 mg/kg, ip administered QD for 45 days by electroretinogram analysis relative to control; format: toxicity, organism-based; design: dose 200 mg/kg, route intraperitoneal; settings: in vivo, 1080 h
[6] = tested on: Rattus norvegicus; assay: Toxicity in Wistar albino rat assessed as mortality at 200 mg/kg, ip measured up to 3 weeks; format: organism-based; design: dose 200 mg/kg, route intraperitoneal; settings: in vivo, 504 h
Method in brief: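 Mixed-sex Wistar albino rats, 15 per group, dosed ip once daily with drug in 0.9% saline. Monitored for mortality, moribundity, clinical signs, feed intake and body weight. Animals in distress over 24 h were euthanized. Some received food supplements or ip fluids during the first 3 weeks.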

[7] = tested on: Rattus norvegicus; assay: Retinotoxicity in female Wistar albino rat assessed as reduction in 10 Hz flicker ERG at 200 mg/kg, ip administered QD for 90 days by electroretinogram analysis relative to control; format: toxicity, organism-based; design: dose 200 mg/kg, route intraperitoneal; settings: in vivo, 2160 h
[8] = tested on: Rattus norvegicus; assay: Retinotoxicity in Wistar albino rat assessed as increase cone implicit time at 200 mg/kg, ip administered QD for 45 to 90 days relative to control; format: toxicity, organism-based; design: dose 200 mg/kg, route intraperitoneal; settings: in vivo; method in brief: as §1
[9] = tested on: Rattus norvegicus; assay: Retinotoxicity in male Wistar albino rat assessed as reduction in 10 Hz flicker ERG at 200 mg/kg, ip administered QD for 45 days by electroretinogram analysis relative to control; format: toxicity, organism-based; design: dose 200 mg/kg, route intraperitoneal; settings: in vivo, 1080 h

C=CC(N)CCC(=O)O (centres undefined) [VIGABATRIN]
Activity [1]: Toxic | Time [2]: 7.9 min | Activity [3]: Toxic | Activity [4]: Toxic | Activity [5]: Toxic | Activity [6]: Toxic | Activity [7]: Toxic | Activity [8]: Toxic | Activity [9]: Toxic

— ChEMBL document CHEMBL2203122 (J Med Chem, 2012)
